From ChEMBL document CHEMBL4765368, “Structure guided design and synthesis of furyl thiazolidinedione derivatives as inhibitors of GLUT 1 and GLUT 4, and evaluation of their anti-leukemic potential” (Eur J Med Chem, 2020)
pIC50: −log10 of the molar value.

What was measured:
[1] = target: T1, Solute carrier family 2, facilitated glucose transporter member 1 (Homo sapiens) (UniProt P11166); experiment: Inhibition of transport activity of human GLUT1 expressed in hexose transporter deficient VW4000fgy1 yeast cells assessed as reduction in transporter-mediated [14C]-hexose uptake into cells at 100 uM measured after 10 mins by scintillation counting method relative to control; type: cell-based
T1 sequence (whole entry): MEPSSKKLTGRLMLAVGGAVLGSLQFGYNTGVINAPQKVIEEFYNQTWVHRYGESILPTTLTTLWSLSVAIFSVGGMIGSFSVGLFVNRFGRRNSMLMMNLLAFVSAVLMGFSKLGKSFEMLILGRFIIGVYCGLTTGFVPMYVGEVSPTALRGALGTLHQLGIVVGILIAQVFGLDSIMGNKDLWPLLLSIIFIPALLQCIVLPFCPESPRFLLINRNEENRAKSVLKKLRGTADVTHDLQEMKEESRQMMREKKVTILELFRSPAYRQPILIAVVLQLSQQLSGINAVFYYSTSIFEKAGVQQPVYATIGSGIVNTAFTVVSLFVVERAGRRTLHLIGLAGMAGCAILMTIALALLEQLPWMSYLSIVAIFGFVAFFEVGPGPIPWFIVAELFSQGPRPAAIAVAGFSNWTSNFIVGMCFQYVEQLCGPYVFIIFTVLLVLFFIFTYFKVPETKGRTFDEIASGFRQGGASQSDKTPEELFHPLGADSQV
In short: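 The hxt0 yeast strain expressing one human GLUT was grown at 30 °C and resuspended in PBS pH 7.4 at OD600 ~10. Uptake was started with 14C-glucose at 5 mM final (GLUT1, GLUT4) or 14C-fructose at 10 mM final (GLUT5). It was quenched after 10 min with ice-cold 0.1 M KPi/0.1 M LiCl pH 5.5, filtered and counted by scintillation. Compound at 100 μM with 1% DMSO; DMSO control and phloretin 200 μM (GLUT1/4) or MSNBA 100 μM (GLUT5) as references. Triplicates.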

[2] = target: T2, Solute carrier family 2, facilitated glucose transporter member 1 (Homo sapiens, UniProt P11166); experiment: Inhibition of transport activity of human GLUT1 expressed in hexose transporter deficient VW4000fgy1 yeast cells assessed as reduction in transporter-mediated [14C]-hexose uptake into cells measured after 10 mins by scintillation counting method; type: cell-based
T2 sequence (P11166 whole entry): T1 sequence (whole entry)
In short: (§1)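 GLUT1 (VW4000fgy1) or GLUT4 (VW4000fgy1erg4) hxt0 yeast were grown on maltose and then glucose and resuspended in PBS pH 7.4 at OD600 ~10. Compound was used at 0.1–100 μM, final 1% DMSO. Uptake of 5 mM 14C-glucose over 10 min was stopped with ice-cold quench buffer, filtered and counted by scintillation. IC50 was taken from dose-response curves of three independent measurements.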

[3] = target: T3, Solute carrier family 2, facilitated glucose transporter member 4 (Homo sapiens, UniProt P14672); experiment: Inhibition of transport activity of human GLUT4 expressed in hexose transporter deficient W4000fgy1 erg4 yeast cells assessed as reduction in transporter-mediated [14C]-hexose uptake into cells measured after 10 mins by scintillation counting method; type: cell-based; in short: as §1
T3 sequence (P14672 whole entry): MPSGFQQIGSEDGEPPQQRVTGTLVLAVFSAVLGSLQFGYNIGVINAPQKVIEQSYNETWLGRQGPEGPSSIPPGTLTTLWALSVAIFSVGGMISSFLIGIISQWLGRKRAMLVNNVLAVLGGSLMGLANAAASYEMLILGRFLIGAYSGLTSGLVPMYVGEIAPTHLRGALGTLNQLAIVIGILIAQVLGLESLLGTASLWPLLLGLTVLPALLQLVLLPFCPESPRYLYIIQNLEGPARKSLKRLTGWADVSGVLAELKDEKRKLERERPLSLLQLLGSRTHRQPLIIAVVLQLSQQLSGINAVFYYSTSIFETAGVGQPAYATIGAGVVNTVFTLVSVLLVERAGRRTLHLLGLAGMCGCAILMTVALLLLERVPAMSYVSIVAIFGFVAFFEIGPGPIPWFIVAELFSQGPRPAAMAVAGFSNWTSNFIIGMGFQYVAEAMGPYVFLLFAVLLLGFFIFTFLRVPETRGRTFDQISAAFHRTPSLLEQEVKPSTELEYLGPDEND

CCRF-CEM = experiment: Cytotoxicity against human CCRF-CEM cells assessed as reduction in cell viability measured after 48 hrs by Hoechst 33342/propidium iodide staining based imaging analysis; type: functional
In short: (§2)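 Cells were seeded at 10,000 per well (HS-27 at 3,000) in 10% FBS RPMI (leukemic lines) or DMEM (MDA-MB-231, HS-27). Compound in DMSO (1% v/v final) at 0.5–100 µM for 48 h. Hoechst 33342 and PI were added 2 h before automated imaging; dead cells were co-stained. Quadruplicates. CC50 was taken by linear interpolation between the two concentrations nearest 50% death.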

KCL-22 = experiment: Cytotoxicity against human KCL-22 cells assessed as reduction in cell viability measured after 48 hrs by Hoechst 33342/propidium iodide staining based imaging analysis; type: functional; in short: as §2
HS27 = experiment: Cytotoxicity against human HS27 cells assessed as reduction in cell viability measured after 48 hrs by Hoechst 33342/propidium iodide staining based imaging analysis; conditions: hs27, 48 h; in short: as §2
[4] = Selectivity index, ratio of CC50 for human HS27 cells to CC50 for human CCRF-CEM cells
In short: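 Ratio of HS-27 CC50 to CCRF-CEM CC50. Both came from Hoechst/PI differential nuclear staining imaging after 48 h exposure to 0.5–100 µM, in quadruplicate, with 10,000 CEM or 3,000 HS-27 cells/well. Each CC50 was estimated by linear interpolation between the two concentrations nearest 50% cell death.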

[5] = target: T4, Histone deacetylase 8 (Homo sapiens) (UniProt Q9BY41); experiment: (§3) Inhibition of recombinant human His6/SUMO-tagged HDAC8 expressed in Escherichia coli (BL21) DE3 pLysS assessed as residual activity at 50 uM using Boc-Lys(trifluoroacetyl)-AMC as substrate preincubated for 60 mins followed by substrate addition and measured after 60 mins by fluorescence assay relative to control; conditions: time 120.0 min
T4 sequence (whole entry): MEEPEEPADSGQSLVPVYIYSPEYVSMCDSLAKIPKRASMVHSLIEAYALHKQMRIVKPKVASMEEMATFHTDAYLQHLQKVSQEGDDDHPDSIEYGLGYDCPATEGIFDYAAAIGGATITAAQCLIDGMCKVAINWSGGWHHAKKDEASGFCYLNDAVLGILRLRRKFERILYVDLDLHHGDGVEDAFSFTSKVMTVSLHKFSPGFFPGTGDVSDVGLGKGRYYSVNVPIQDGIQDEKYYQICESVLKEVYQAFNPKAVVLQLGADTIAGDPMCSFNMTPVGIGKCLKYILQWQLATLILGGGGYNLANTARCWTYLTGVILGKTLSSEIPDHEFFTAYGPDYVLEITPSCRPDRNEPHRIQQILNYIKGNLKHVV
In short: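 20 μM Boc-Lys(trifluoroacetyl)-AMC was then added for 60 min at 30 °C, the reaction stopped with 1.7 μM SATFMK and developed with 0.4 mg/ml trypsin, and AMC fluorescence read at Ex 350/Em 450 nm. Triplicates; percent relative activity.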

[6] = target: Histone deacetylase 4 (Homo sapiens) (UniProt P56524); experiment: as §3, with “N-terminal GST-tagged HDAC4 (627 to end residues)” for “His6/SUMO-tagged HDAC8”, “baculovirus infected Sf9 insect cells” for “Escherichia coli (BL21) DE3 pLysS”; conditions: time 120.0 min
Histone deacetylase 4 (Homo sapiens), sequence (P56524 whole entry): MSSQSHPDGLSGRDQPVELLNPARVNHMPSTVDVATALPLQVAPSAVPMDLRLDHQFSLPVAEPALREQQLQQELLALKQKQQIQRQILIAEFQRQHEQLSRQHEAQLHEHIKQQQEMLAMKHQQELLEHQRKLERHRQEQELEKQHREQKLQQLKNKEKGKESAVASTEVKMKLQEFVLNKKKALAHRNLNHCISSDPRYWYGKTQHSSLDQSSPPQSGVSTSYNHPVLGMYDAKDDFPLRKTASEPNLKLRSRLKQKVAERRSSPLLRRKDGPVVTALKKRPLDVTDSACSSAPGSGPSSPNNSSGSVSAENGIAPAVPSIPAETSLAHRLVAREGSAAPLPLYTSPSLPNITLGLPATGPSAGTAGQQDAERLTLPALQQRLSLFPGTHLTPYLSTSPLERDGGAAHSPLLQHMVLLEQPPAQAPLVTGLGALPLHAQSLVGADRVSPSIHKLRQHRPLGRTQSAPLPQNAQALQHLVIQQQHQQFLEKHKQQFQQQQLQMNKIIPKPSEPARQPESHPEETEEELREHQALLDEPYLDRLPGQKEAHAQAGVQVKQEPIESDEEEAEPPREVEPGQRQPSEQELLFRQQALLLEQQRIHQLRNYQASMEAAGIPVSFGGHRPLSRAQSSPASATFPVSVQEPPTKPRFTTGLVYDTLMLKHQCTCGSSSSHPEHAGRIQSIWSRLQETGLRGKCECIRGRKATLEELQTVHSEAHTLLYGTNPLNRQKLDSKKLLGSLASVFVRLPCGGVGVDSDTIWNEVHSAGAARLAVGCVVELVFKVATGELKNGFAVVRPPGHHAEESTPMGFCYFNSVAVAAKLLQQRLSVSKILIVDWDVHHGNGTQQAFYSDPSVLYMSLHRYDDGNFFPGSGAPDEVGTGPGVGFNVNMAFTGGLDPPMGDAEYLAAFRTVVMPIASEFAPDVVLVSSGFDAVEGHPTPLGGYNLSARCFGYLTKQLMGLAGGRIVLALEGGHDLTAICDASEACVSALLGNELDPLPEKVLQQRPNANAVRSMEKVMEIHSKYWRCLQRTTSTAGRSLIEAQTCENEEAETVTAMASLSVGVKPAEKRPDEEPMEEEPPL

O=C(CN1C(=O)S/C(=C/c2ccco2)C1=O)Nc1ccc(Cl)c(Cl)c1
inhibition [1]: > 50% | pIC50 [2]: 4.83 | pIC50 [3]: 3.82 | CC50 (CCRF-CEM): 7.8 µM | CC50 (KCL-22): 72.2 µM | CC50 (HS27): > 100 µM | Selectivity Index [4]: > 12.8 | Activity [5]: > 50% | Activity [6]: > 50%

O=C(CN1C(=O)S/C(=C/c2ccco2)C1=O)Nc1nc2ccccc2s1
inhibition [1]: 100% | pIC50 [2]: 4.94 | pIC50 [3]: 5.17 | CC50 (CCRF-CEM): 1.7 µM | CC50 (KCL-22): 15.3 µM | CC50 (HS27): 44 µM | Selectivity Index [4]: > 25.8 | Activity [5]: > 50% | Activity [6]: > 50%
